54 sequences from the array DNA melting data of Ke et al. (doi:10.1101/2024.01.08.574731) can be followed below.

Data set [1] can be described thus: melting temperature; fluorescence melt of hairpins on a sequencing array, two-state fit, raised by 9.35 °C to match UV melts. Conditions: sodium 0.088 M. In a few lines:
(§1)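 Hairpins were imaged by Cy3 fluorescence on a sequenced MiSeq flow cell with annealed Cy3 and quencher oligos, in 50 mM Na-HEPES pH 8.0, 25 mM NaCl, in 2.5 °C steps up to 60 °C. Bootstrapped two-state fits of normalised signals gave melting temperature and folding enthalpy. Four replicates were combined by inverse variance, and fitted temperatures were raised by 9.35 °C to match UV melts.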

The nature of data set [2]: folding enthalpy; higher = less favourable; fluorescence melt of hairpins on a sequencing array, two-state fit. The conditions noted are these: sodium 0.088 M. In a few lines: as §1

As to GCCATTCGAAAGAAAGGC (((.(((....))).))), the Tm in data set [1] was 49.3 °C. The folding enthalpy in data set [2] was -37 kcal/mol.

In the case of GCCATTGCGAAAGCAGGC (((..(((....)))))), in data set [1], the Tm worked out at 51.4 °C. In addition, in data set [2], the folding enthalpy was -19.1 kcal/mol.

With GCCATTGGAAACAATAGC ((.((((....)))).)), in data set [1], the Tm stood at 33.1 °C. Further, the folding enthalpy in data set [2] was -13.7 kcal/mol.

For the sequence GCCATTGGAAACGATGGC (((((.(....).))))), the Tm in data set [1] was found to be 54.1 °C. For the same sequence, the folding enthalpy in data set [2] was -45.8 kcal/mol.

For the sequence GCCCAACCGAAAGGTGGC (((..(((....)))))), the Tm in data set [1] came to 51.6 °C. Moreover, the folding enthalpy in data set [2] is -18.8 kcal/mol.

With GCCCAACGAAAGTTGGC (((.(((....)))))), the Tm in data set [1] was 57.1 °C. In data set [2], the folding enthalpy was -12.8 kcal/mol.

Consider GCCCAAGGAAACCTGGGC (((((.(....).))))), for which the Tm in data set [1] turned out to be 54.1 °C. Further, the folding enthalpy in data set [2] was -43.8 kcal/mol.

In the case of GCCCAATCGAAAGATGGC (((..(((....)))))), the Tm in data set [1] is 43.3 °C. The folding enthalpy in data set [2] was -24.9 kcal/mol.

Regarding GCCCACGAAAGTGATGGC ((((((....)))..))), in data set [1], the Tm was determined as 50.6 °C. For the same sequence, in data set [2], the folding enthalpy was -29.4 kcal/mol.

On to GCCCACGAAAGTGCGGGC ((((((....)))..))), for which the Tm in data set [1] was determined as 55 °C. For the same sequence, in data set [2], the folding enthalpy is -28.4 kcal/mol.

In the case of GCCCACGAAAGTGTGGC ((((((....))).))), in data set [1], the Tm came to 62.4 °C. For the same sequence, in data set [2], the folding enthalpy was -30.2 kcal/mol.

With GCCCACGAAAGTGTGGGC ((((((....)))..))), in data set [1], the Tm was determined as 68 °C. Besides, the folding enthalpy in data set [2] was -31.5 kcal/mol.

With GCCCACGAAAGTGTTGGC ((((((....)))..))), the Tm in data set [1] came to 49 °C. Further, in data set [2], the folding enthalpy is -20.4 kcal/mol.

GCCCACGGAAACATGGGC (((((.(....).))))): the Tm in data set [1] was determined as 50.7 °C. Moreover, the folding enthalpy in data set [2] is -30.8 kcal/mol.

On to GCCCACGGAAACGTGAGC ((.((((....)))).)), for which the Tm in data set [1] is 50.9 °C. In addition, in data set [2], the folding enthalpy is -27.2 kcal/mol.

For the sequence GCCCAGAAATGGGC (((((....))))), the Tm in data set [1] is 63.1 °C. For the same sequence, the folding enthalpy in data set [2] was -33.9 kcal/mol.

For the sequence GCCCAGACGAAAGTCGGC (((..(((....)))))), the Tm in data set [1] came to 49.6 °C. Further, the folding enthalpy in data set [2] is -15.7 kcal/mol.

Regarding GCCCAGCGAAAGCAGCGC ((.(.((....)).).)), the Tm in data set [1] is 46.5 °C. In addition, the folding enthalpy in data set [2] is -13.9 kcal/mol.

In the case of GCCCAGCGAAAGCGGTGC ((.(.((....)).).)), in data set [1], the Tm worked out at 53.1 °C. For the same sequence, the folding enthalpy in data set [2] was -15.8 kcal/mol.

In the case of GCCCAGCGAAAGCTAAGC ((..(((....)))..)), the Tm in data set [1] was 27.7 °C. In addition, in data set [2], the folding enthalpy was -9.29 kcal/mol.

Consider GCCCAGCGAAAGCTAGGC (((.(((....))).))), for which, in data set [1], the Tm amounted to 54.1 °C. For the same sequence, the folding enthalpy in data set [2] is -42.3 kcal/mol.

Regarding GCCCAGCGAAAGCTGTGC ((.((((....)))).)), the Tm in data set [1] was determined as 61 °C. Also, the folding enthalpy in data set [2] was -16 kcal/mol.

Turning to GCCCAGCGAAAGCTTGGC (((.(((....))).))), in data set [1], the Tm came to 54.9 °C. For the same sequence, in data set [2], the folding enthalpy was -53 kcal/mol.

As to GCCCAGGGAAACCTAGGC (((.(((....))).))), the Tm in data set [1] was determined as 43.2 °C. The folding enthalpy in data set [2] was -21.5 kcal/mol.

Turning to GCCCAGTCGAAAGACGGC (((..(((....)))))), the Tm in data set [1] turned out to be 49.3 °C. Besides, the folding enthalpy in data set [2] is -13.4 kcal/mol.

On to GCCCATACGAAAGTAGGC (((..(((....)))))), for which the Tm in data set [1] was determined as 41.5 °C. Moreover, in data set [2], the folding enthalpy was -20.8 kcal/mol.

GCCCCAACGAAAGTTGGC (((..(((....)))))): the Tm in data set [1] came to 38.7 °C. In addition, the folding enthalpy in data set [2] is -5.86 kcal/mol.

As to GCCCCAGGAAACCGGGGC (((((.(....).))))), the Tm in data set [1] is 59.3 °C. Further, the folding enthalpy in data set [2] is -41.2 kcal/mol.

In the case of GCCCCCGAAAGGGAGGC ((((((....))).))), in data set [1], the Tm stood at 68.7 °C. The folding enthalpy in data set [2] was -29.7 kcal/mol.

Consider GCCCCCGAAAGGGATGGC ((((((....)))..))), for which the Tm in data set [1] was 52.1 °C. In addition, the folding enthalpy in data set [2] was -24.1 kcal/mol.

GCCCCGCGAAAGCAGTGC ((.(.((....)).).)): in data set [1], the Tm is 34 °C. Besides, the folding enthalpy in data set [2] is -11.8 kcal/mol.

For GCCCCGCGAAAGCGAAGC ((..(((....)))..)), the Tm in data set [1] is 39.2 °C. The folding enthalpy in data set [2] was -8.06 kcal/mol.

On to GCCCCGCGAAAGCGTAGC ((..(((....)))..)), for which the Tm in data set [1] was 35.8 °C. In addition, in data set [2], the folding enthalpy is -9.13 kcal/mol.

Regarding GCCCCGCGAAAGCGTCGC ((..(((....)))..)), the Tm in data set [1] was 28.8 °C. In addition, in data set [2], the folding enthalpy was -8.15 kcal/mol.

For GCCCCGCGAAAGCGTGGC (((.(((....))).))), the Tm in data set [1] was determined as 67.4 °C. For the same sequence, in data set [2], the folding enthalpy is -25.4 kcal/mol.

Take GCCCCGGGAAACCGAGGC (((.(((....))).))): the Tm in data set [1] turned out to be 54.1 °C. Also, the folding enthalpy in data set [2] is -29.5 kcal/mol.

Consider GCCCCGGGAAACCGGGAC (.(((((....))))).), for which the Tm in data set [1] worked out at 53.7 °C. In data set [2], the folding enthalpy is -12.2 kcal/mol.

For GCCCCGTCGAAAGACGGC (((..(((....)))))), in data set [1], the Tm amounted to 34.4 °C. In addition, the folding enthalpy in data set [2] was -4.65 kcal/mol.

In the case of GCCCCTCGAAAGAGTGGC (((.(((....))).))), the Tm in data set [1] amounted to 52.6 °C. In addition, in data set [2], the folding enthalpy is -38 kcal/mol.

On to GCCCCTGGAAACAGGGAC (.(((((....))))).), for which, in data set [1], the Tm was 51.1 °C. In addition, the folding enthalpy in data set [2] was -13.9 kcal/mol.

On to GCCCCTGGAAACGGGGGC (((((.(....).))))), for which the Tm in data set [1] is 66.6 °C. The folding enthalpy in data set [2] was -33.7 kcal/mol.

As for GCCCGACCGAAAGGTGGC (((..(((....)))))), in data set [1], the Tm stood at 51 °C. In addition, the folding enthalpy in data set [2] was -17.1 kcal/mol.

On to GCCCGACGAAAGTCAGGC (((.(((....))).))), for which the Tm in data set [1] is 57.3 °C. In data set [2], the folding enthalpy was -31.8 kcal/mol.

As to GCCCGACGAAAGTCTGGC (((.(((....))).))), the Tm in data set [1] turned out to be 55.5 °C. For the same sequence, the folding enthalpy in data set [2] is -32.4 kcal/mol.

Turning to GCCCGAGCGAAAGCTGGC (((..(((....)))))), the Tm in data set [1] is 50.9 °C. For the same sequence, in data set [2], the folding enthalpy was -16.1 kcal/mol.

For the sequence GCCCGAGGAAACCCAGGC (((.(.(....).).))), the Tm in data set [1] amounted to 28.1 °C. Also, the folding enthalpy in data set [2] is -16.5 kcal/mol.

As to GCCCGAGGAAACCCGAGC ((.((.(....).)).)), the Tm in data set [1] stood at 30.8 °C. Moreover, the folding enthalpy in data set [2] was -17.1 kcal/mol.

In the case of GCCCGAGGAAACCCGGAC (.(((.(....).))).), in data set [1], the Tm came to 32.7 °C. Further, the folding enthalpy in data set [2] was -19.3 kcal/mol.

For GCCCGAGGAAACCCGGGC (((((.(....).))))), the Tm in data set [1] was 60.6 °C. The folding enthalpy in data set [2] was -40.6 kcal/mol.

For GCCCGAGGAAACTCGAGC ((.((((....)))).)), the Tm in data set [1] came out at 48.4 °C. Moreover, in data set [2], the folding enthalpy is -31 kcal/mol.

GCCCGAGGAAACTTGGGC ((((.((....)).)))): the Tm in data set [1] turned out to be 58.1 °C. For the same sequence, the folding enthalpy in data set [2] was -41.1 kcal/mol.

GCCCGCACGAAAGTGGGC (((..(((....)))))): in data set [1], the Tm came to 57.4 °C. In data set [2], the folding enthalpy is -24 kcal/mol.

GCCCGCCCGAAAGGGGGC (((..(((....)))))): the Tm in data set [1] worked out at 60.2 °C. Further, in data set [2], the folding enthalpy was -13.2 kcal/mol.

Take GCCCGCGAAAGCGAGGGC ((((((....)))..))): the Tm in data set [1] turned out to be 68.7 °C. For the same sequence, the folding enthalpy in data set [2] was -28 kcal/mol.
